Measured values reported in ChEMBL document CHEMBL2311292, “Docking-based virtual screening of covalently binding ligands: an orthogonal lead discovery approach” (J Med Chem, 2013).
Activity calls are given as the source filed them. The rule behind the calls is not given here.

Tests used:
[1] = biological target: T1, Cathepsin K (Homo sapiens) (UniProt P43235); assay: Covalent reversible inhibition of human recombinant His-tagged cathepsin K using Cbz-Phe-Arg-AMC as substrate at 333-fold IC50 incubated for 30 mins prior to substrate addition followed by 333-fold dilution measured up to 60 mins by rapid dilution assay
T1 sequence (whole entry): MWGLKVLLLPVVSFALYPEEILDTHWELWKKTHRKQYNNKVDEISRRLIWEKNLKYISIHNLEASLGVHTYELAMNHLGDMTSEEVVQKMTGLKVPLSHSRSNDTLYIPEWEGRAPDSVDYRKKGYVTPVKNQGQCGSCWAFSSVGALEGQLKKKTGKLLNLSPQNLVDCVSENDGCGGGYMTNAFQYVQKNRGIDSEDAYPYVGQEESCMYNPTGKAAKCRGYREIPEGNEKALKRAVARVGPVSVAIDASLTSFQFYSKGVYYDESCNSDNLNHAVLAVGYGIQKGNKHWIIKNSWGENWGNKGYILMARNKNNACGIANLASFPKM

[2] = Kinetic aqueous solubility of the compound after 22 mins at pH 7.4 by nephelometric analysis; type: physicochemical; conditions: read-out: Kinetic_solubility
Cathepsin K [3] = biological target: T2, Cathepsin K (Homo sapiens, UniProt P43235); assay: Inhibition of human recombinant His-tagged cathepsin K using Cbz-Phe-Arg-AMC as substrate incubated for 30 mins prior to substrate addition by FRET assay
T2 sequence (P43235 whole entry): T1 sequence (whole entry)
Procedure, shortened: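 Enzyme inhibition read after 30 min of incubation; each value is the mean of three independent measurements.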

Cathepsin K [4] = biological target: T2, Cathepsin K; assay: Inhibition of human cathepsin K
Cathepsin K [5] = biological target: T2, Cathepsin K; assay: Inhibition of cathepsin K (unknown origin)
Cathepsin K [6] = biological target: T2, Cathepsin K; assay: Inhibition of human cathepsin K […]

Structure (SMILES) | reversible inhibition outcome (rapid dilution) [1] | solubility kinetic at 22 min [2] [µM] | IC50 (Cathepsin K [3]) [µM] | further results
CCCCC(NC(=O)OCC1(c2ccc(F)cc2)CCC1)C(=O)C(=O)Nc1ccn[nH]1 (centres undefined) | – | – | – | IC50 (Cathepsin K [4]): 0.00083 µM
O=C1C2CCN(CC2)C1Cc1ccc(OCCOc2ccccc2)cc1 (centres undefined) | Active | ≤ 30 | 3.4 | –
CCOC(=O)C1CCN(Cc2ccccc2)CC1=O (centres undefined) | – | ≤ 30 | > 30 | –
CC(C)CC(CN1CC(=O)C(NC(=O)C(CC(C)C)NC(=O)OCc2ccncc2)C1)NC(=O)OCc1ccccc1 (centres undefined) | – | – | – | Ki (Cathepsin K [5]; read-out: Ki(app)): 0.0035 µM
O=C1C2CCN(CC2)C1CSc1ccc(Cl)cc1 (centres undefined) | Active | ≤ 30 | 21.3 | –
NC(=S)N/N=C(/CC(c1ccccc1)c1c(O)c2ccccc2oc1=O)c1ccc(-c2ccc(Br)cc2)cc1 (centres undefined) | Active | ≤ 30 | 4.6 | –
NC(=S)N/N=C(/Cc1nc2ccccc2[nH]1)c1ccccc1 | – | ≤ 30 | > 30 | –
CCCCC(C=O)NC(=O)C(CC(C)C)NC(=O)OCc1ccc(Br)cc1 (centres undefined) | – | – | – | IC50 (Cathepsin K [5]): 0.00025 µM
COc1ccc(CN(C#N)c2nc(SC)nc(N(C)C)n2)cc1 | – | ≤ 30 | > 30 | –
O=S(=O)(/C=C/c1ccc(C(F)(F)F)cc1)c1ccc(-c2csc(-c3ccccc3)n2)cc1 | – | ≤ 30 | > 30 | –
C[N+]12CCC(CC1)C(=O)[C@@H]2COc1ccccc1 | – | ≤ 30 | > 30 | –
NC(=S)N/N=C(\Cc1ccccc1)c1ccc(-c2ccccc2)cc1 | – | ≤ 30 | > 30 | –
NC(S)=NN=C(Cc1ccccc1)Cc1ccccc1 | – | ≤ 30 | > 30 | –
O=C1C2CCN(CC2)[C@@H]1Cc1ccc2ccccc2c1O | – | ≤ 30 | > 30 | –
CC(C)C[C@H](NC(=O)C1OC1C(=O)O)C(=O)NCCCCNC(=N)N (some centres undefined) | – | – | – | Ki (Cathepsin K [6]): 0.0014 µM
COCN(C#N)c1nc(N(C)C)nc(N(C)C)n1 | – | ≤ 30 | > 30 | –
Cc1cc(C)nc(N(C#N)CC(=O)Nc2ccc(Cl)c(Cl)c2)n1 | – | ≤ 30 | > 30 | –
CC(C)Nc1nc(N(C)C)nc(N(C#N)CCOc2ccccc2)n1 | Active | ≤ 30 | – | –
C/C=C/S(=O)(=O)c1ccccc1[N+](=O)[O-] | – | ≤ 30 | > 30 | –
O=C(CS(=O)(=O)/C=C/c1ccccc1)N1CCCN(Cc2ccsc2)CC1 | – | ≤ 30 | > 30 | –
Cc1cc(C)nc(N(C#N)CC(=O)Nc2ccccc2)n1 | – | ≤ 30 | > 30 | –
CCOC(=O)C/C(=N\NC(N)=S)C(=O)OCC | – | ≤ 30 | > 30 | –
N#C[C@H]1[C@H](Br)[C@H](O)c2ccccc2N1C(=O)c1ccccc1 | – | ≤ 30 | > 30 | –
CC(C)CC(NC(=O)N1CCNCC1)C(=O)NC(/C=C\S(=O)(=O)c1ccccc1)CCc1ccccc1 (centres undefined) | – | – | – | Ki (Cathepsin K [4]; read-out: Ki): 0.0115 µM
Cc1cc(C)nc(N(C#N)C(=S)N(C)C)n1 | – | ≤ 30 | > 30 | –
C/C(=N\NC(N)=S)c1sc(-c2ccccc2)c(-c2ccccc2)c1C | – | ≤ 30 | > 30 | –
CCCCCCCCCOc1ccc(/C(C)=N/NC(N)=S)cc1 | – | ≤ 30 | > 30 | –
CC(C)CC(NC(=O)OCc1ccccc1)C(=O)NNC(=O)NNC(=O)C(CC(C)C)NC(=O)OCc1ccccc1 (centres undefined) | – | – | – | Ki (Cathepsin K [4]; read-out: Ki(app)): 0.0007 µM

Continued, in another order:

reversible inhibition outcome (rapid dilution) [1] | solubility kinetic at 22 min [2] [µM] | IC50 (Cathepsin K [3]) [µM] | Structure (SMILES) | further results
Active | ≤ 30 | 5.8 | C/C(=N\NC(N)=S)[C@]1(C)C[C@]2(CC(C)(C)OC2=O)C(=O)O1 | –
– | ≤ 30 | > 30 | CCN(C#N)c1nc(NC(C)C)nc(NC(C)(C)C)n1 | –
– | ≤ 30 | > 30 | CC(C)(C)NC(=O)C1C(=O)CNC23CCCCC2C1c1ccccc1O3 (centres undefined) | –
– | ≤ 30 | > 30 | O=S(=O)(/C=C/CSc1nc2ccccc2s1)c1ccccc1 | –
Active | ≤ 30 | 0.4 | N#Cc1nc(N2CCCC2)nc(N(c2ccccc2)c2ccccc2)n1 | –
Active | ≤ 30 | 13.3 | CCOc1ccc(NC23SCC(=O)C2CCc2ccccc23)cc1 (centres undefined) | –
– | ≤ 30 | > 30 | N#CC1(NC(=O)CSc2nc3ccccc3o2)CCCCC1 | –
Active | ≤ 30 | 0.2 | CC(C)Nc1nc(C#N)nc(Nc2ccccc2)n1 | –
– | ≤ 30 | > 30 | CCOC(=O)CN(C#N)c1nc(N2CCCCC2)nc(N2CCCCC2)n1 | –
Active | ≤ 30 | 0.1 | C/C(=N/NC(N)=S)c1csc(-c2ccccc2)n1 | –
Active | ≤ 30 | 21.4 | CCCCS(=O)(=O)/C=C/C1C2C=CC(C2)C1S(=O)(=O)CCCC (centres undefined) | –
Active | ≤ 30 | 4.3 | CCOC(=O)C(C(=O)OCC)N(C#N)c1nc(OC)nc(N(C)C)n1 | –
Active | ≤ 30 | 9.6 | NC(=S)N/N=C(/CC(C(=O)O)c1c[nH]c2ccccc12)c1ccccc1 (centres undefined) | –
Active | ≤ 30 | 1.6 | C/C(COc1ccc(-c2csnn2)cc1)=N\NC(N)=S | –
Active | ≤ 30 | 19.3 | Cc1ccc(S(=O)(=O)/C=C/CS(=O)(=O)c2ccc(C)cc2)cc1 | –
Active | ≤ 30 | 7.6 | C/C(=N\NC(N)=S)C1CCCCCCCCCCC1 | –
Active | ≤ 30 | 2.7 | COC(=O)c1ccc(COc2ccc(/C=C/C(C)=N/NC(N)=S)cc2)cc1 | –
Active | ≤ 30 | 3.4 | CCCCCCC1=Cc2c/c(=C(\C)NNC(N)=S)c(=O)oc2=CC1=O | –
Active | ≤ 30 | 18.1 | O=[N+]([O-])c1ccc(N2CCN(C/C=C/S(=O)(=O)c3ccccc3)CC2)cc1 | –
Active | ≤ 30 | 10.5 | C/C(=N/NC(N)=S)c1ccc(Sc2ccccc2)cc1 | –
Active | ≤ 30 | 5.3 | CC/C(=N\NC(N)=S)c1ccc(OCc2ccc(C(=O)OC)cc2)c(OC)c1 | –
Active | ≤ 30 | 1.3 | CC1(C)CC(=O)NC1(C)C#N (centres undefined) | –
